tolC growth inh – E. coli tolC mutant growth inhibition. growth inhibition, % at 10 µM (by protocol). E. coli BW25113 tolC mutant growth, OD615. AID 573. 2.2% of 65,000 active;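 active = growth inhibition at or above a cutoff equal to the mean over every tested compound plus 3 SD, cut at about 60% in these data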;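 note: growth measured after 20 h incubation at 37 °C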
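Test system: E. coli BW25113 ΔtolC::kan bacteria; incubation: 37 °C, 20 h exposure; medium: LB broth supplemented with 50 µg/mL kanamycin; read-out basis: percent growth inhibition; signal: A615 absorbance measurement; compound: 10 µM final, single dose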
hDAT+cocaine – changed human dopamine transporter uptake under cocaine IC80; Q01959; B-score at 10 µM; 1.3% of 110,000 active; LLC-PK1 hDAT cells, [14C]-dopamine uptake with cocaine IC80; actives deviate in either direction; AID 449768;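 active = Z score or B-score, a plate-position-corrected score, falls beyond the plate's 99.7% confidence bounds, in either direction; inactive = both scores lie inside the 99.7% bounds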;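 note: scored against the spread of the other compound wells on the same plate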
PostGolgi ctrl – growth of the yeast control strain, post-Golgi counter-screen; efflux-deficient yeast background strain, growth absorbance A615, 16 h; 5% of 98,000 active; inhibition, % at 10 µM; AID 738
Ecoli WT expand – E. coli BW25113 growth inhibition, expanded screen. OD600 absorbance. growth inhibition, % at 100 µM. 0.15% of 98,000 active. AID 710;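 active = growth inhibition above about 50% at one test dose, limit read from the data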;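 note: growth measured after 20 h incubation at 37 °C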
PostGolgi yeast – growth inhibition of a yeast mutant, post-Golgi transport screen. post-Golgi transport phenotypic cell assay. inhibition, % at 10 µM. 0.9% of 98,000 active. AID 739;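 note: yeast cells grown in 1536-well plates; yeast grown about 18 h at 30C before absorbance read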
D1 allo mod – allosterically modulates the human D1 dopamine receptor. P21728. HEK293 D1, CRE-luciferase, dopamine EC30 potentiation; actives deviate in either direction. B-score at 10 µM. 5.9% of 58,000 active;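 active = luminescence count or its row- and column-corrected plate score outside the 99.7% band of the plate's sample wells, on either side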
Target sequence (P21728 whole entry, looked up): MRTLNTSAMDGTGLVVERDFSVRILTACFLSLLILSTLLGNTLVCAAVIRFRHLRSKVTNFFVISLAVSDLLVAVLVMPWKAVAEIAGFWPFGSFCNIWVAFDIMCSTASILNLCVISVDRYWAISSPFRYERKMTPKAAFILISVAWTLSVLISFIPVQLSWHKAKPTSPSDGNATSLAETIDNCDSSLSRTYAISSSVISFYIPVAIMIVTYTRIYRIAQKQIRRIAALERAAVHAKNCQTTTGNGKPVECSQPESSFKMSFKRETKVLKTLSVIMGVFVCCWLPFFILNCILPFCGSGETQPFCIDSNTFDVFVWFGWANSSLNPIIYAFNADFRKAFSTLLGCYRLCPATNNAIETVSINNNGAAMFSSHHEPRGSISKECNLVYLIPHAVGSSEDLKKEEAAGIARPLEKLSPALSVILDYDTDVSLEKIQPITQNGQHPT
D1 PAM confirm – D1 receptor (human) allosteric modulation, confirmed; shares compounds with D1 allo mod; HEK293 D1 CRE-luciferase, dopamine EC30 potentiation; hits give high values; luminescence at 10 µM; 88% of 2,200 active; AID 642;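 active = luminescence in either of two replicates above the same-plate mean plus 3 SD of the low-dose dopamine control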
D1 ag no DA – activates D1 CRE-luciferase signal without dopamine present. shares compounds with D1 allo mod. HEK293 D1 CRE-luciferase, luminescence, no dopamine; hits give high values. luminescence at 10 µM. 0.8% of 1,900 active. AID 646; in the data active = luminescence above about 3900
Isoprot counter – alters isoproterenol CRE-luciferase response in HEK293 cells. shares compounds with D1 allo mod. HEK293 D1 CRE-luciferase, isoproterenol EC30 counter-screen. calls only at 10 µM. 63% of 2,200 active;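 active = luminescence in either replicate above plate mean of wells with a partly effective reference agonist dose plus 3 SD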;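 note: isoproterenol raises cAMP through native beta-adrenoceptor Gs so signal bypasses D1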
* = called active by the depositor; i = inactive; x = no result shown; + = active, no number. Only some compounds are listed: those with a hit (about 9.3% of all), similar ones and a draw of the others. Cut-off read from the data, not from the text of the source, unless noted: active = inhibition above about 30%; inactive = the rest.

SMILES	tolC growth inh	hDAT+cocaine	PostGolgi ctrl	Ecoli WT expand	PostGolgi yeast	D1 allo mod	D1 PAM confirm	D1 ag no DA	Isoprot counter
C=CCNC(=O)C1CC(c2cccc(OC)c2)=NO1 (stereo not drawn)	-7.4	-0.356	-8.8	0.0	8.1	4.44*	7068*	1696	i
O=C(c1ccccc1[N+](=O)[O-])N1CCC(Cc2ccccc2)CC1	x	0.419	4.0	6.0	-1.0	x	x	x	x
COc1cccc(-n2nnnc2SCC(=O)NC2CCCC2)c1	x	-0.864	9.0	7.0	-1.7	x	x	x	x
CC(=O)C(C)Oc1ccc2c3c(c(=O)oc2c1C)CCCC3 (stereo not drawn)	47.5	x	5.7	2.0	16.8	3.17*	9268*	1608	+
CCCNC(=O)COC(=O)CCC(=O)c1ccc(F)cc1	x	-0.182	-8.9	11.0	12.4	x	x	x	x
COc1ccc(-c2csc(NC(C)=O)n2)cc1OC	-5.5	0.0178	7.4	-6.0	15.4	6.07*	10116*	1664	+
O=C(NC1CCCC1)c1noc2c1CCCCC2	x	0.00381	10.8	4.0	-2.5	x	x	x	x
COC(=O)C1=[N+]([O-])OC(C(=O)OC)C1c1c[nH]c2ccccc12 (stereo not drawn)	-20.2	-0.0898	-6.8	-2.0	1.1	4.22*	5864	1700	i
CCN1CCN(C(=O)c2ccc3c(=O)n(C4CCCC4)c(=S)[nH]c3c2)CC1	-9.6	0.391	6.8	-7.0	2.0	0.809	x	x	x
CSc1nc2c(c(=O)[nH]c(=O)n2C)n1C/C=C(\C)Cl	-0.7	0.544	6.7	1.0	-2.4	15.1*	24712*	1588	+
CC1Cc2nc(SCC(=O)NC3CCCCC3)n(C)c(=O)c2S1 (stereo not drawn)	-15.3	-0.123	6.5	-5.0	13.9	-0.0137	x	x	x
CCOC(=O)c1c(N)n[nH]c1-c1ccc(OC)cc1	-4.5	-0.778	5.7	3.0	22.4	8.95*	16256*	x	+
CC1(C(=O)NC2CCCCCCC2)CC1(Cl)Cl (stereo not drawn)	x	-0.0304	4.7	1.0	-7.5	x	x	x	x
CCCc1nc2sc3c(SCC(=O)NCc4ccco4)ncnc3c2c2c1CCC2	24.5	0.145	7.0	-18.0	-10.0	5.28*	8768*	1628	i
CC(C)Sc1nc2c(c(=O)n1C)SC(C)C2 (stereo not drawn)	11.8	-0.176	10.4	5.0	-7.5	3.37*	8852*	1524	i
CN(Cc1ccccc1)C(=O)CC(c1ccccc1)c1cc(Cl)ccc1O (stereo not drawn)	x	x	3.6	-3.0	-5.8	x	x	x	x
CCN=C1SC(CC(=O)Nc2ccccc2OCC)C(=O)N1CC (stereo not drawn)	10.5	1.64	8.1	1.0	16.2	2.75*	9772*	1564	i
Cc1cc(C)c2nc(N3CCC(C(=O)N4CCCC4)CC3)sc2c1	13.9	1.55	9.5	1.0	12.2	3.51*	5940	1656	i
CC(C)CNC(=O)c1ccccc1NC(=O)CSCc1ccccc1	x	-0.13	-3.0	-13.0	-7.7	x	x	x	x
Cc1ccc(C)c(N2CCN(c3ncnc4c3cnn4-c3ccccc3)CC2)c1	21.4	-0.54	10.2	1.0	-4.2	-1.07	x	x	x
COc1ccc(-c2nnc(-c3ccc(Br)o3)o2)cc1OC	9.0	0.826	10.6	-2.0	-5.3	4.79*	8496*	1540	i
Cc1noc(C)c1CSc1ncnc2sc(C)c(C)c12	11.3	-1.41	17.4	-2.0	0.2	5.23*	10232*	1588	+
COc1ccc(CC(=O)Nc2nc(C)cs2)cc1OC	14.4	0.0923	-3.3	7.0	3.3	3.86*	12824*	1648	+
O=C(NCN1C(=O)C2C3C=CC(C3)C2C1=O)Nc1nccs1 (stereo not drawn)	-14.7	-0.541	-1.5	-3.0	7.0	-0.669	x	x	x
CCOc1cc2[nH]c(=O)n(Cc3ccc(C(=O)NCCOC)cc3)c(=O)c2cc1OCC	-2.2	x	-0.7	-2.0	-6.2	0.506	x	x	x
SMILES	tolC growth inh	hDAT+cocaine	PostGolgi ctrl	Ecoli WT expand	PostGolgi yeast	D1 allo mod	D1 PAM confirm	D1 ag no DA	Isoprot counter
CNc1nc(SC)nc(N2CCOCC2)n1	-8.6	-0.784	7.5	9.0	6.1	10.9*	17184*	2056	+
CS(=O)(=O)N(CC(=O)N1CCN(c2ccccc2)CC1)c1ccc(Cl)c(C(F)(F)F)c1	x	0.722	12.1	-3.0	-2.1	x	x	x	x
C=CCn1c(SCC(=O)c2cc(C)n(C(C)COC)c2C)nc2sc(C)c(C)c2c1=O (stereo not drawn)	15.4	-0.00363	27.9	-9.0	-3.4	2.55	x	x	x
CCOC(=O)N1CCN(c2nc(-c3ccc(Cl)cc3)cs2)CC1	6.6	-1.18	7.2	1.0	-0.9	-0.337	x	x	x
CS(=O)(=O)c1nc(-c2ccccc2)cc(C(F)(F)F)n1	19.8	x	51.1*	19.0	25.7	4.09*	6308*	x	i
Clc1ccccc1Cn1nnc2c(NCC3CC3)ncnc21	5.7	-0.278	8.3	-5.0	20.9	2.76*	6104*	1744	+
CCOc1ccc(C(=O)NN2C(=O)C3C4C=CC(O4)C3C2=O)cc1 (stereo not drawn)	x	-1.23	10.7	1.0	2.8	x	x	x	x
Cc1ccc(S(=O)(=O)n2cc(-c3ccccc3)c(N)n2)cc1	x	-0.867	25.2	-8.0	25.2	x	x	x	x
Cc1ccc(NCc2nnc(SCC(=O)NCc3ccco3)n2CC2CCCO2)cc1Cl (stereo not drawn)	1.4	0.77	3.9	11.0	-10.4	-1.61	x	x	x
COc1ccc(-c2cc(C(N)=O)nc(N3CCCCCC3)n2)cc1	-14.5	0.151	0.7	-5.0	2.3	x	x	x	x
COC1(OC)N=C(NC(=O)Nc2ccccc2)C2(C#N)C(c3ccccc3)C12C#N (stereo not drawn)	1.8	0.562	27.4	4.0	12.1	1.12	x	x	x
CC1=CS(=O)(=O)CC1Sc1ncn[nH]1 (stereo not drawn)	x	-1.21	x	x	x	x	x	x	x
Cc1cccc(NC(=O)c2cc(NC(=O)C3CC=CCC3C(=O)O)ccc2N2CCOCC2)c1 (stereo not drawn)	8.8	0.00311	14.3	4.0	1.1	0.869	x	x	x
O=S(=O)(c1ccccc1)N1CCN(C2CCN(Cc3ccccc3)CC2)CC1	-14.5	0.012	6.3	-1.0	11.6	-2.35	x	x	x
CCOC(=O)c1cc2c(=O)n3ccccc3nc2n(CCCOC)c1=NC(C)=O	4.8	x	17.1	1.0	15.7	4.65*	9064*	x	i
CC1(C(=O)NC2CCCCC2)CCC(=O)N1Cc1cccnc1 (stereo not drawn)	-4.3	-1.74	4.8	-5.0	-8.1	7.47*	4868	1504	i
Cc1ccc(Cl)cc1NC(=O)CC1NCCNC1=O (stereo not drawn)	x	-0.0479	x	x	x	x	x	x	x
C/C(Cl)=C/Cn1c(SCc2ccc(Cl)cc2)nc2c1c(=O)[nH]c(=O)n2C	-10.3	0.621	10.8	-5.0	-3.3	8.76*	10156*	1472	+
Cc1ccc(S(=O)(=O)c2nc(-c3ccco3)oc2SCC(=O)NCC2CCCO2)cc1 (stereo not drawn)	-5.1	-0.16	3.9	-10.0	-5.6	0.957	x	x	x
C/C=C/Cn1c(SCc2ccccc2)nc2c1c(=O)[nH]c(=O)n2C	9.6	-0.024	10.8	1.0	-1.9	15.1*	16256*	1572	+

High-throughput results as filed in PubChem.
